The source made the active and inactive calls. The calls are words filed in the database; no cut-off is given here.
Experiments:
Staphylococcus aureus [1] = test: Antibacterial activity against Staphylococcus aureus EMRSA-15 after 18 hrs by serial dilution method; type: functional, organism-based
How it was run: (§1)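 Strains grown on nutrient agar for 24 h at 37 °C. Compounds dissolved in DMSO and diluted in Mueller–Hinton broth to a 512 μg/mL starting concentration, then serially diluted in MHB with 10 mg/L Mg2+ and 20 mg/L Ca2+. Final inoculum 5 × 10^5 cfu/mL; 18 h, 37 °C. MIC is the lowest concentration with no growth, confirmed by MTT colour change. DMSO at most 3.125% v/v; triplicate.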

Staphylococcus aureus [2] = test: Antibacterial activity against Staphylococcus aureus SA1199B after 18 hrs by serial dilution method; type: functional, organism-based; how it was run: as §1
Escherichia coli = test: Antibacterial activity against Escherichia coli NCTC 10418 after 18 hrs by serial dilution method; type: functional, organism-based; how it was run: as §1
RAW264.7 [3] = test: Antiinflammatory activity in mouse RAW264.7 cells assessed as inhibition of LPS-induced nitric oxide production treated 1 hr before LPS challenge measured after 48 hrs by Griess reaction
RAW264.7 [4] = test: Antiinflammatory activity in mouse RAW264.7 cells assessed as inhibition of LPS-induced nitric oxide production at 10 ug/ml preincubated for 1 hr followed by LPS stimulation for 48 hrs by Griess assay; type: functional, cell-based
How it was run: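 RAW 264.7 mouse macrophages in DMEM with 10% heat-inactivated FBS at 37 °C, 5% CO2. Compounds fixed at 10 μg/mL in Carbowax 400 (0.1% v/v final), added 1 h before 100 ng/mL LPS for 48 h. Nitrite in the supernatant measured by Griess reaction (540 nm) against a sodium nitrite standard curve. Controls: 0.1% Carbowax only.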

RAW264.7 [5] = test: Antiinflammatory activity in mouse RAW264.7 cells assessed as inhibition of LPS-induced nitric oxide production preincubated for 1 hr followed by LPS stimulation for 48 hrs by Griess assay; type: functional, cell-based
How it was run: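 Macrophage line RAW 264.7 pretreated 1 h with a range of concentrations (vehicle Carbowax 400, 0.1% v/v final), then given 100 ng/mL LPS for 48 h. Supernatant nitrite read by Griess reaction at 540 nm using a nitrite standard curve. NO normalized to Carbowax-only cells (100%); IC50 is the concentration giving 50% inhibition; four replicates, mean ± SD.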

RAW264.7 [6] = test: Cytostatic activity against mouse RAW264.7 cells assessed as cell growth inhibition after 48 hrs by MTT assay; type: cell-based; conditions: raw264.7, 48 h
How it was run: (§2)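 RAW 264.7 cells seeded, cultured overnight, and the seeded cell number measured before treatment as control. Cells exposed to various concentrations for 48 h, then MTT at 0.5 mg/mL […]. Cells lysed in 2-propanol with 0.4% HCl; absorbance read at 610 nm. OD normalized to control; one-way ANOVA.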

RAW264.7 [7] = test: Cytotoxicity against mouse RAW264.7 cells assessed as cell growth inhibition after 48 hrs by MTT assay; type: cell-based; conditions: raw264.7, 48 h; how it was run: as §2

Structure (SMILES): CCCCCCCCC(=O)CCSSCCC(=O)CCCCCCCC
- Activity (Staphylococcus aureus [1]): inactive
- Activity (Staphylococcus aureus [2]): inactive
- Activity (Escherichia coli): inactive

Structure (SMILES): C=C([C@H]1CC[C@@](C)(O)[C@@H](Br)C1)[C@H]1[C@H](O)[C@@H]2[C@@H](CC[C@@]2(C)O)C1(C)C
- IC50 (RAW264.7 [3]): 2.2 µM

Structure (SMILES): CCCCCC/C=C/C(=O)CCSSCCC(=O)/C=C/CCCCCC
- Activity (Staphylococcus aureus [1]): inactive
- Activity (Staphylococcus aureus [2]): inactive
- Activity (Escherichia coli): inactive

Structure (SMILES): CCCCCC/C=C/C(=O)CCSSCCC(=O)CC(CCCCCC)SC (configuration not stated)
- Activity (Staphylococcus aureus [1]): inactive
- Activity (Staphylococcus aureus [2]): inactive
- Activity (Escherichia coli): inactive

Structure (SMILES): CCCCCCCCC(=O)CCSSCCC(=O)CC(CCCCCC)SC (configuration not stated)
- Activity (Staphylococcus aureus [1]): inactive
- Activity (Staphylococcus aureus [2]): inactive
- Activity (Escherichia coli): inactive
- inhibition (RAW264.7 [4]): Active
- IC50 (RAW264.7 [5]): 3.8 µM
- growth inhibition (GI) (RAW264.7 [6]): Toxic
- GI (RAW264.7 [7]): > 45 µM

Structure (SMILES): CCCCCC/C=C/C(=O)CCSSCCC(=O)CCCCCCCC
- Activity (Staphylococcus aureus [1]): inactive
- Activity (Staphylococcus aureus [2]): inactive
- Activity (Escherichia coli): inactive

Structure (SMILES): CCCCCCC1CC(=O)CCSS1 (configuration not stated)
- Activity (Staphylococcus aureus [1]): inactive
- Activity (Staphylococcus aureus [2]): inactive
- Activity (Escherichia coli): inactive
- inhibition (RAW264.7 [4]): Active
- IC50 (RAW264.7 [5]): 14.2 µM
- growth inhibition (GI) (RAW264.7 [6]): Toxic
- GI (RAW264.7 [7]): > 85 µM
